Screening results deposited in PubChem by Broad Institute.
Env fusion inh: blocks HIV Env-driven cell-cell fusion | HeLa-JRFL Env/CEM21 cell fusion, luciferase | inhibition, % at 12.3 µM | hit rate 1.1% among 360,000;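 active means mean replicate inhibition score of at least 50 and every replicate individually at or above 50; inconclusive means only one of the two criteria met; inactive means mean below 50 and not all replicates reaching 50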;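 further: 0% = plate neutral controls and 100% = maraviroc near 300 nM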
FGF22 binding: binders of recombinant human FGF22 by thermal shift | Q9HCT0 | SYPRO orange fluorescence; percent of sucrose octasulfate shift, DMSO zero | activity (Tm shift, normalised), % at 9.99 µM | hit rate 1.5% among 340,000 | AID 651658;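 active means mean Tm shift, scaled 0 neutral to 100 positive control, at about 1.3% or above, every replicate too, limit read from the data; inconclusive means no clear call, values can overlap the other calls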
PGC1a acetyl inh: modulators of PGC1a acetylation | U2OS PGC1a acetylation, AlphaScreen anti-acetyl-lysine; with virally co-expressed GCN5 acetyltransferase | inhibition, % at 15.6 µM | hit rate 0.17% among 350,000 | AID 651687;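 active means every replicate shows inhibition of at least 40%; inconclusive means mean inhibition at least 40% but some replicate below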;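 further: 0% = neutral control wells and 100% = positive control wells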
Cneo AK release: causes C. neoformans cell lysis. adenylate kinase release luminescence, 4 h; normalised: neutral wells 0, clomiphene wells 100. lysis activity, % at 15 µM. hit rate 0.2% among 360,000. AID 651654;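 active means mean lysis activity across replicates of at least 80%, whatever share of replicates individually reach that level; inactive means mean lysis activity below 80%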
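Material: C. neoformans cells | Amount: Yeast cell density of 5 × 10^6 cells/mL | Medium: Fresh YPD growth medium | Dosing: Single dose | Times: Static 4 h at 37 °C with compound, 1 h detection | Detection: AK luminescence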
Ecoli rRNA inh: inhibits bacterial ribosomal RNA function over humanized ribosomes; E. coli WT GFP vs humanized-ribosome RFP mutants, fluorescence, 24 h; active compounds read low; DMSO median 0, no signal -100; GFP signal change (wild-type ribosome), % (test concentration not listed); hit rate 1.6% among 350,000;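 active means significant combined selectivity score with lowered wild-type GFP, culture density cut under 30%, mutant RFP and density less affected; inactive means any of these conditions unmet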
ERAP1 inh: ERAP1 (human) enzyme inhibition; Q9NZ08; AID 652197; recombinant ERAP1, Leu-AMC fluorescence, 60 min; hit rate 0.15% among 340,000; inhibition, % at 10.7 µM;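 active means mean replicate inhibition of at least 30%, or all replicates individually reaching that 30% level; inactive means mean below 30% and not every replicate reaching it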;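 further: 0% = neutral control wells and 100% = L-leucinethiol positive control wells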
Starred values were filed as active, the others as inactive; ? = inconclusive; . = no result shown; [ ] = dose if it differs, or a comment. Only some compounds are listed: those with a hit (about 3.5% of all), similar ones and a draw of the others.

SMILES	Env fusion inh	FGF22 binding	PGC1a acetyl inh	Cneo AK release	Ecoli rRNA inh	ERAP1 inh
CC(C)NC(=S)N=Nc1c(O)[nH]c2ccc(C(C)C)cc12	25	0	48*	2	-5	2
C/C(=N\O)c1cccc(Br)c1	-10	0	.	.	-25*	3
C=CCN1[C@@H](C)[C@H](c2ccccc2)Oc2cccc(NCCc3ccccc3)c2S1(=O)=O	19	0	.	.	-1	0
Cc1nc(SCC(=O)N2CCOCC2)c2c(=O)n(C)c(=O)n(CC(C)C)c2n1	3	0	-3	0	4	-1
O=C(COC(=O)c1cccc(S(=O)(=O)N2CCCCC2)c1)NCc1ccccc1	-16	0	-2	1	-6	-7
C/C=C/c1ccc2c(c1)O[C@H](CN(C)S(=O)(=O)c1ccc(F)cc1)[C@H](C)CN([C@@H](C)CO)S2(=O)=O	.	0	-6	-1	-1	0
CCOC(=O)c1c(NC(C)=O)sc(C(=O)NC2CCCC2)c1C	-10	41	7	2	7	3
O=C(NCCc1ccccc1)c1n[nH]c(=O)c2ccccc12	4	43*	7	-2	7	-1
CCN(Cc1ccccc1)C(=O)c1cccc(S(=O)(=O)N2CCN(c3ccccc3)CC2)c1	15	0	-18	0	-12	0
O=C1CSC(=Nc2ccc(Cl)cc2)N1Cc1ccco1	9	0	?	.	-26	.
C#CCn1c(S(=O)(=O)Cc2ccc(C)cc2)nc(-c2ccccc2)c1-c1ccccc1	146*	.	-17	10	.	.
Cc1cc(C)c(-c2csc(NC(=O)/C=C/c3cccs3)n2)c(C)c1	63*	.	2	-4	.	.
CN(Cc1ccccc1)C(=O)CCN1C(=O)c2cccc([N+](=O)[O-])c2C1=O	2	43*	.	.	9	1
Cc1cc(O)ccc1NS(=O)(=O)c1ccc2c3c(cccc13)C(=O)N2	2	0	-4	-1	-8	4
O=C(C[C@@H]1CC[C@H]2[C@@H](COC[C@H](O)CN2C(=O)Nc2cccc(F)c2)O1)NCc1ccccc1F	.	0	-5	63	-10	-5
C[C@H]1CCCCO[C@H](CN(C)Cc2ccc(C(F)(F)F)cc2)[C@@H](C)CN([C@@H](C)CO)C(=O)c2cc(NC(=O)Nc3cccc4ccccc34)ccc2O1	27[16.7 µM]	0	-3	1	0	.
CCOC(=O)Cn1c(S(=O)(=O)Cc2ccccc2Cl)nc(-c2ccccc2)c1-c1ccccc1	.	0	-15	17	8	3
CC(=O)c1ccc(NC(=O)c2ccccc2Sc2ncnc3sc(C)c(C)c23)cc1	-10	0	-5	-6	-22	10
CN(CC(=O)Nc1ccccc1C(F)(F)F)Cc1c(O)ccc2ccccc12	11	0	7	1	-27*	3
CCOc1ccc(NC(=O)C2CCCN2C(=O)Oc2ccccc2)cc1 (stereo unspecified)	5	0	.	0	3	57*
c1ccc(-c2nnc(OCCN3CCOCC3)c3ccccc23)cc1	-31	.	7	0	.	.
COc1ccc(N(C2=NCCCS2)S(=O)(=O)c2ccc(C(C)(C)C)cc2)cc1	21	0	-21	-3	4	0
CCN(CC)C(=O)C1=C(C)N(Cc2ccccc2)C(=O)C(CC(=O)NCc2ccco2)C1 (stereo unspecified)	10	43*	-15	-2	2	0
Cc1ccc(-c2nnc(N3CCN(C(=O)COc4ccccc4)CC3)c3ccccc23)cc1	68*	.	-94	3	.	.
Cc1cccc(-c2cc(NCCc3cccnc3)n3nccc3n2)c1	-115	43*	-5	0	-18	2
SMILES	Env fusion inh	FGF22 binding	PGC1a acetyl inh	Cneo AK release	Ecoli rRNA inh	ERAP1 inh
COc1cccc(C(=O)NCCOc2cc(C)cc(C)c2)c1	15	.	25	1	.	.
CC(C)(c1ccccc1)c1ccc(OCCCN2CCNCC2)cc1	13	0	-24	.	-16	15
O=C(COc1ccc2ccccc2c1)NNC(=O)c1cnccn1	-5	.	.	.	.	.
COc1ccccc1C(=O)NCCC(=O)NC1CCCC(C)C1C (stereo unspecified)	58*	0	-3	-2	8	0
CCOC(=O)Cn1c(C)cc(COC)c(C#N)c1=O	-9	43*	9	.	19	0
CSc1ncnc2c1cnn2-c1ccc(C)cc1C	-16	0	6	.	-5	12
CC[C@H](C)[C@@H]1OC(=O)[C@@H](C)[C@@H](CC)NC(=O)[C@H](C)N(C)C(=O)C(C)(C)C(=O)C(C)NC(=O)[C@H](Cc2ccccc2)N(C)C(=O)[C@H](C(C)C)N(C)C(=O)CNC(=O)[C@H](CC(C)C)N(C)C(=O)CNC1=O (stereo partly specified)	.	.	76*	-18	.	.
Cc1ccc(NC(=O)Cc2c(F)cccc2Cl)cc1S(=O)(=O)N1CCOCC1	2	0	-14	0	9	0
O=C(Nc1cccc(Cl)c1)c1ccc(NCCCN2CCOCC2)c([N+](=O)[O-])c1	.	.	-13	.	.	.
O=C(C[C@@H]1CC[C@@H](NC(=O)c2cccnc2)[C@@H](CO)O1)NCCN1CCCCC1	1[16.7 µM]	0	4	93*	4	-1
Cc1cc(C)cc(NC(=S)NCCSc2ccc(Cl)cc2)c1	-8	44*	.	.	-58	-2
CC(C)NC(=O)N(C)C[C@@H]1Oc2c(NC(=O)C3CCCCC3)cccc2C(=O)N([C@@H](C)CO)C[C@@H]1C	-17[16.7 µM]	-1	.	84*	2	2
CCN(Cc1ccccc1)C(=O)CSc1nncn1C	0	43*	.	.	.	-5
CC1(C)CC(=O)C=C(NCc2ccco2)C1	.	.	40*	.	.	.
C[C@@H]1CN([C@H](C)CO)C(=O)c2cc(NC(=O)Nc3ccc(F)cc3)ccc2O[C@@H](C)CCCCO[C@@H]1CN(C)Cc1ccc(C(F)(F)F)cc1	57*[16.7 µM]	0	-12	38	-1	1
COc1ccc(NC(=O)N2CC(=O)N3[C@H](CO)[C@@H](c4ccc(Br)cc4)[C@H]3C2)cc1	.	.	-1	.	-2	-2
Cn1c(=S)[nH]c(=O)c2ncc(=O)[nH]c21	-109	44*	.	.	.	-3
Cc1ccc(NC(=O)CCC(=O)NNC(=O)c2ccccc2[N+](=O)[O-])c(C)c1	22	0	15	.	11	-5
O=c1nc2cccc3c2=c(/c1=C(\O)c1ccccc1)c1ccccc1c3=O	?	44*	.	-4	-9	0
COc1ccccc1N(C)S(=O)(=O)c1ccc(Cl)c(C(=O)Nc2cccc(C)n2)c1	34	0	.	.	-17	1
O=C(CN(C(=O)Cn1nnc(-c2ccccc2F)n1)c1cnc2ccccc2c1)NCC1CCCO1 (stereo unspecified)	-6	0	-3	.	8	-1
O=C(CCN1c2ccccc2Sc2ccccc21)OCc1nnc(-c2ccccc2)o1	.	.	6	0	.	.
CC[C@@H](CC1CCCCC1)C(=O)N(Cc1ccccc1)c1ccccc1	60*	0	-6	-2	1	-3
CC1CCC(C(O)(C(=O)c2ccccc2)c2ccccc2)C(=O)C1 (stereo unspecified)	20	0	-3	-1	-12	1
